One block for each molecule: values may come before it. Active and inactive are the calls of the source. No cut-off for these calls is given here.
What was measured:
[1] = target: T1, Polyunsaturated fatty acid 5-lipoxygenase (Homo sapiens) (UniProt P09917); experiment: Inhibition of human recombinant 5-LOX expressed in Escherichia coli BL21 assessed as decrease in 5-HPETE production at 50 uM preincubated with enzyme followed by arachidonic acid substrate addition by UV-vis spectrophotometry
T1 sequence (whole entry): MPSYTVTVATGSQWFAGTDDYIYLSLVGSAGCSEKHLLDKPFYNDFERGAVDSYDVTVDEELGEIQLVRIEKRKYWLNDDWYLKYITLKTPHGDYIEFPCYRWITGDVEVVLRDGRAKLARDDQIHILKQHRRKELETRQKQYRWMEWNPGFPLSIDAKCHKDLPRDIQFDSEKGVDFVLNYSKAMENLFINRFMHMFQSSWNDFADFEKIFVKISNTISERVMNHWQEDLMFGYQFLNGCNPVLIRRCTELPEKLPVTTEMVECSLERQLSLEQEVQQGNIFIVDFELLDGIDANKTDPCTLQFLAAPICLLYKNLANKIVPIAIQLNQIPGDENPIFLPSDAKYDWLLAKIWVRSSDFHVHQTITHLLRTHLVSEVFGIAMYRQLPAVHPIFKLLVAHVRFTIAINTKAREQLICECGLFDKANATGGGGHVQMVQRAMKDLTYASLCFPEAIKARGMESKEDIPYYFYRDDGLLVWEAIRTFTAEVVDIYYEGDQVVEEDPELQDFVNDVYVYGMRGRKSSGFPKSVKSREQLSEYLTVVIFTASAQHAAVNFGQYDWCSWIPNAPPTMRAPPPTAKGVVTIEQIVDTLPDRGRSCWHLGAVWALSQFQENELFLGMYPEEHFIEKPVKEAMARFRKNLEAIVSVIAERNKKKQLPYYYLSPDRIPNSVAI

[2] = target: T2, Prostaglandin E synthase (Homo sapiens) (UniProt O14684); experiment: Inhibition of mPGES1 in human HeLa cells assessed as reduction in TNF-alpha induced PGE2 production at 50 uM preincubated for 2 hrs followed by TNF-alpha addition for 24 hrs by ELISA; format: cell-based
T2 sequence (whole entry): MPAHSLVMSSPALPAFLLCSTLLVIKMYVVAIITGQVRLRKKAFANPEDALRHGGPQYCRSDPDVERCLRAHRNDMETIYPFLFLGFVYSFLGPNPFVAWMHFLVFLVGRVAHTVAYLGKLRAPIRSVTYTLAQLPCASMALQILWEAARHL
In short: (§1)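 Read-out was PGE2 released into the HeLa culture supernatant, measured with an ELISA kit.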

[3] = Antioxidant activity assessed as DPPH radical scavenging activity at 50 uM after 30 mins; format: functional
Prostaglandin E synthase [4] = target: T3, Prostaglandin E synthase (Homo sapiens, UniProt O14684); experiment: Inhibition of mPGES1 in human HeLa cells assessed as reduction in TNF-alpha induced PGE2 production preincubated for 2 hrs followed by TNF-alpha addition for 24 hrs by ELISA; format: cell-based; in short: as §1
T3 sequence (O14684 whole entry): T2 sequence (whole entry)

[5] = Cytotoxicity against human HeLa cells assessed as cell proliferation at 50 uM after 24 hrs by MTT assay; format: toxicity, cell-based; settings: read-out: Activity
[6] = target: T4, Polyunsaturated fatty acid 5-lipoxygenase (Homo sapiens, UniProt P09917); experiment: Inhibition of human recombinant 5-LOX expressed in Escherichia coli BL21 assessed as decrease in 5-HPETE production preincubated with enzyme followed by arachidonic acid substrate addition by UV-vis spectrophotometry
T4 sequence (P09917 whole entry): T1 sequence (whole entry)

[7] = target: T5, Prostaglandin E synthase/G/H synthase 2 (Homo sapiens) (UniProt P35354+O14684); experiment: Inhibition of COX-2/mPGES1 in human HeLa cells assessed as reduction in TNF-alpha induced PGE2 production at 50 uM after 15 mins followed by ELISA; format: cell-based
In short: (§2)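 TNF-treated HeLa cells were exposed to compound for 15 min without added arachidonic acid. PGE2 released into the culture supernatant was measured by ELISA.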

[8] = target: T5, Prostaglandin E synthase/G/H synthase 2 (Homo sapiens); experiment: Inhibition of COX-2/mPGES1 in human HeLa cells assessed as reduction in TNF-alpha induced PGE2 production at 50 uM preincubated for 15 mins followed by arachidonic acid addition for 15 mins by ELISA; format: cell-based
In short: (§3)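 HeLa cells primed with TNF at 50 ng/ml to induce mPGES1, then exposed to compound for 15 min, then challenged with exogenous arachidonic acid for a further 15 min. PGE2 released into the culture supernatant was quantified by ELISA.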

HeLa [9] = experiment: Inhibition of COX-2 mRNA expression in human HeLa cells at 50 uM by RT-PCR method; format: functional, cell-based
In short: (§4)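 Real-time PCR on treated HeLa cells. mRNA levels were normalized to untreated cells and to β-actin, and significance was assessed by 2-way ANOVA.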

HeLa [10] = experiment: Increase in IFN-gamma mRNA expression in human HeLa cells at 50 uM by RT-PCR method relative to control; format: functional; in short: as §4
HeLa [11] = experiment: Inhibition of mPGES1 mRNA expression in human HeLa cells at 50 uM by RT-PCR method; format: functional, cell-based; in short: as §4
HeLa [12] = experiment: Increase in IL-6 mRNA expression in human HeLa cells at 50 uM by RT-PCR method relative to control; format: functional; in short: as §4
HeLa [13] = experiment: Increase in TGF-beta3 mRNA expression in human HeLa cells at 50 uM by RT-PCR method relative to control; format: functional; in short: as §4
HeLa [14] = experiment: Increase in NFkappaB mRNA expression in human HeLa cells at 50 uM by RT-PCR method relative to control; format: functional; in short: as §4
[15] = target: T1, Polyunsaturated fatty acid 5-lipoxygenase (Homo sapiens); settings: 10 uM
[16] = target: T2, Prostaglandin E synthase (Homo sapiens); experiment: Inhibition of mPGES1 in human HeLa cells assessed as reduction in TNF-alpha induced PGE2 production at 5 uM preincubated for 2 hrs followed by TNF-alpha addition for 24 hrs by ELISA; format: cell-based; in short: as §1
[17] = target: T5, Prostaglandin E synthase/G/H synthase 2 (Homo sapiens); experiment: Inhibition of COX-2/mPGES1 in human HeLa cells assessed as reduction in TNF-alpha induced PGE2 production at 5 uM after 15 mins followed by ELISA; format: cell-based; in short: as §2
[18] = target: T5, Prostaglandin E synthase/G/H synthase 2 (Homo sapiens); experiment: Inhibition of COX-2/mPGES1 in human HeLa cells assessed as reduction in TNF-alpha induced PGE2 production at 5 uM preincubated for 15 mins followed by arachidonic acid addition for 15 mins by ELISA; format: cell-based; in short: as §3
HeLa [19] = experiment: Inhibition of COX-2 mRNA expression in human HeLa cells at 5 uM by RT-PCR method; format: functional, cell-based; in short: as §4
HeLa [20] = experiment: Inhibition of mPGES1 mRNA expression in human HeLa cells at 5 uM by RT-PCR method; format: functional, cell-based; in short: as §4
Prostaglandin E synthase [21] = target: T3, Prostaglandin E synthase; experiment: Inhibition of mPGES1 in human A549 cells assessed as reduction in PGE2 production; format: cell-based
[22] = target: Prostaglandin G/H synthase 1 (Homo sapiens, UniProt P23219); experiment: Inhibition of COX-1 (unknown origin)
[23] = substrate: O=c1oc(-c2ccc(O)c(O)c2)cc2ccccc12; settings: Homo sapiens; 10 uM
[24] = substrate: O=c1oc(-c2ccc(O)c(O)c2)cc2ccccc12; settings: Homo sapiens; 50 uM
[25] = substrate: O=c1oc(-c2ccc(O)c(O)c2)cc2ccccc12; settings: Homo sapiens; 10 uM; remark: listed apart in the source
[26] = substrate: O=c1oc(-c2ccc(O)c(O)c2)cc2ccccc12; settings: Homo sapiens; 50 uM; remark: listed apart in the source
[27] = substrate: COc1cc(-c2cc3cccc(O)c3c(=O)o2)cc(OC)c1OC; settings: Homo sapiens; 10 uM
[28] = substrate: COc1cc(-c2cc3cccc(O)c3c(=O)o2)cc(OC)c1OC; settings: Homo sapiens; 30 uM
[29] = substrate: COc1cc(-c2cc3cccc(O)c3c(=O)o2)cc(OC)c1OC; settings: Homo sapiens; 10 uM; remark: listed apart in the source
[30] = substrate: COc1cc(-c2cc3cccc(O)c3c(=O)o2)cc(OC)c1OC; settings: Homo sapiens; 30 uM; remark: listed apart in the source

T5 sequence (P35354 whole entry, looked up, one chain of several): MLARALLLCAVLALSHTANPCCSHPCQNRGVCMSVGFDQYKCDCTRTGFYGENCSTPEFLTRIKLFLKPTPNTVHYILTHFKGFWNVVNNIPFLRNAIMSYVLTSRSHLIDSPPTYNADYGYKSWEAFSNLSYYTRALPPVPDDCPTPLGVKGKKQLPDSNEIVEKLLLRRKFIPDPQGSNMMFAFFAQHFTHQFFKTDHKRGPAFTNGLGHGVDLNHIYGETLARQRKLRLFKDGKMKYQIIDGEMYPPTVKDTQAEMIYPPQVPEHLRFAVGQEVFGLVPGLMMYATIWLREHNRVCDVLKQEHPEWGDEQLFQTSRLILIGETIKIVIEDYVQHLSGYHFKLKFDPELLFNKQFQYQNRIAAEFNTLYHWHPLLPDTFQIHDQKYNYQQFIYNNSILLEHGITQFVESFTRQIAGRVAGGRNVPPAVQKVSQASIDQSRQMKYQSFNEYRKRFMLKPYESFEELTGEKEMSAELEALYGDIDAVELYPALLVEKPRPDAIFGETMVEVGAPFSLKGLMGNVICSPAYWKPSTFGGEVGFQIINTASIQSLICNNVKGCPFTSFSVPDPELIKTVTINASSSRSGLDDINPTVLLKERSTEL
Prostaglandin G/H synthase 1, sequence (P23219 whole entry): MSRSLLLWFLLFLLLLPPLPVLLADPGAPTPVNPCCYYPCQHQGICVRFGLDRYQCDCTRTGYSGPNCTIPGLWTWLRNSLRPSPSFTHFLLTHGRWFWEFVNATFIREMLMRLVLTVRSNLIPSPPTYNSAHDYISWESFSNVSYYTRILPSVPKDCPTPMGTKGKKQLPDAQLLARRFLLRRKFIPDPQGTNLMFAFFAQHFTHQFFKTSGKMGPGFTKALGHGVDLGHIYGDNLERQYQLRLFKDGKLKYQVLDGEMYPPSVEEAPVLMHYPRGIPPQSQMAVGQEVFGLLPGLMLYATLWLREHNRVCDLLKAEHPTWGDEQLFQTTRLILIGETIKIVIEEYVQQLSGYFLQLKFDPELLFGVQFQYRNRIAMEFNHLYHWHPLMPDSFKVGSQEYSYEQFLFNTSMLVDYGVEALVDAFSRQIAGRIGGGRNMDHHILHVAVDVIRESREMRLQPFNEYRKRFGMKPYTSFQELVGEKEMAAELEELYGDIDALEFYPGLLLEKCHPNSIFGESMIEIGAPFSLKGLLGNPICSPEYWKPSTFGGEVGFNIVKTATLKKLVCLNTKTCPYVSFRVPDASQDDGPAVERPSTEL

inhibition [1]: 36.4%
inhibition [2]: 74%
IC50 (Prostaglandin E synthase [4]): 7.1 µM
Molecule: O=c1oc(-c2ccc(O)cc2)cc2cccc(O)c12
Activity [3]: 12.6%
viability at 24 h, 50 µM [5]: 70.6%

inhibition [1]: 35.6%
inhibition [2]: 75%
Molecule: COc1cc(-c2cc3cccc(O)c3c(=O)o2)ccc1O
Activity [3]: 36.2%
viability at 24 h, 50 µM [5]: 79.8%

inhibition [1]: 84.1%
IC50 [6]: 4.6 µM
inhibition [2]: 78%
inhibition [7]: 76%
inhibition [8]: 44%
Molecule: O=c1oc(-c2ccc(O)c(O)c2)cc2ccccc12
Activity [3]: 53 to 53.2%
inhibition (HeLa [9]): Active
fold change (FC) (HeLa [10]): 5.6
inhibition (HeLa [11]): Active
fold change (FC) (HeLa [12]): 1
fold change (FC) (HeLa [13]): 1
fold change (FC) (HeLa [14]): 1
viability at 24 h, 50 µM [5]: 78.7%

inhibition [1]: 36.2%
inhibition [2]: 14%
Molecule: COc1cc(O)c2c(=O)oc(-c3cc(OC)c(OC)c(OC)c3)cc2c1
Activity [3]: 15.4%
viability at 24 h, 50 µM [5]: 60.5%

inhibition [1]: 72%
IC50 [6]: 20.9 µM
inhibition [2]: 73%
IC50 (Prostaglandin E synthase [4]): 9.3 µM
Molecule: COc1cc(-c2cc3ccccc3c(=O)o2)cc(OC)c1OC
Activity [3]: 15.8%
viability at 24 h, 50 µM [5]: 75.7%

Molecule: O=C1O[C@H]([C@@H](O)CO)C(O)=C1O
Activity [3]: 82.2%

inhibition [1]: 49.2%
inhibition [2]: 54%
Molecule: COc1cc(O)c2c(=O)oc(-c3ccccc3)cc2c1
Activity [3]: 16.6%
viability at 24 h, 50 µM [5]: 78.1%

inhibition [1]: 80 to 80.3%
IC50 [6]: 12.4 µM
inhibition [2]: 68%
inhibition [15]: Active
Molecule: COc1cc(-c2cc3cccc(O)c3c(=O)o2)cc(OC)c1OC
Activity [3]: 12 to 12.4%
viability at 24 h, 50 µM [5]: 80.2%

inhibition [1]: 50%
inhibition [2]: 75%
IC50 (Prostaglandin E synthase [4]): 9.5 µM
Molecule: O=c1oc(-c2ccccc2)cc2ccccc12
Activity [3]: 14%
viability at 24 h, 50 µM [5]: 76.7%

inhibition [1]: 34.1%
inhibition [2]: 65%
Molecule: O=c1oc(-c2ccc(O)cc2)cc2ccccc12
Activity [3]: 17%
viability at 24 h, 50 µM [5]: 81.4%

inhibition [1]: 71%
IC50 [6]: 0.5 µM
inhibition [16]: 48%
inhibition [17]: 81%
inhibition [18]: 54.7%
EC50 (Prostaglandin E synthase [21]): 0.1 µM
IC50 [22]: 0.8 µM
Molecule: CC1(C)Cc2c(-c3ccccc3)c(-c3ccc(Cl)cc3)c(CC(=O)O)n2C1 [LICOFELONE]
inhibition (HeLa [19]): Active
inhibition (HeLa [20]): Active
viability at 24 h, 50 µM [5]: 85%

inhibition [1]: 59.1%
inhibition [2]: 44%
IC50 (Prostaglandin E synthase [4]): 11.3 µM
Molecule: COc1ccc(-c2cc3cccc(O)c3c(=O)o2)cc1O
Activity [3]: 17.8%
viability at 24 h, 50 µM [5]: 77.4%

inhibition [1]: 78.8%
IC50 [6]: 22.8 µM
inhibition [2]: 73%
Molecule: COc1cc(-c2cc3ccccc3c(=O)o2)ccc1O
Activity [3]: 47.8%
viability at 24 h, 50 µM [5]: 65%

inhibition [1]: 40.9%
inhibition [2]: 74%
inhibition [7]: 75%
inhibition [8]: 17%
Molecule: O=c1oc(-c2ccc(O)c(O)c2)cc2cccc(O)c12 [THUNBERGINOL A]
Activity [3]: 49%
inhibition (HeLa [9]): Active
fold change (FC) (HeLa [10]): 9.6
inhibition (HeLa [11]): Active
fold change (FC) (HeLa [12]): 1
fold change (FC) (HeLa [13]): 1
fold change (FC) (HeLa [14]): 1
viability at 24 h, 50 µM [5]: 68.7%

inhibition [1]: 55.3%
inhibition [2]: 60%
Molecule: O=c1oc(-c2ccccc2)cc2cccc(O)c12
Activity [3]: 13.4%
viability at 24 h, 50 µM [5]: 75.6%

inhibition [1]: 65.9%
inhibition [2]: 18%
IC50 (Prostaglandin E synthase [4]): 9.7 µM
Molecule: COc1ccc(-c2cc3ccccc3c(=O)o2)cc1O
Activity [3]: 20%
viability at 24 h, 50 µM [5]: 70.5%

inhibition [2]: 50%
Molecule: CC(c1cc2ccccc2s1)N(O)C(N)=O (centres undefined) [ZILEUTON]
Activity [3]: 33.6%
viability at 24 h, 50 µM [5]: 78%

B1: Polyunsaturated fatty acid 5-lipoxygenase (Homo sapiens), P09917 (protein)
chain: T1 sequence (whole entry)
Vmax [23]: 0.93 nmol/min
Vmax [24]: 0.64 nmol/min
Km [25]: 1.38 µM
Km [26]: 1.17 µM
Vmax [27]: 0.83 nmol/min
Vmax [28]: 0.93 nmol/min
Km [29]: 1.2 µM
Km [30]: 1.45 µM

Source: ChEMBL document CHEMBL3872230, “Inhibition of the enzymes in the leukotriene and prostaglandin pathways in inflammation by 3-aryl isocoumarins” (Eur J Med Chem, 2016)
